Yeast growth inh – reduces growth of yeast BB579 in restrictive medium. S. cerevisiae BB579 growth, OD615, 48 h. inhibition, % at 10 µM. 140,000 compounds, 0.51% hits. AID 804;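 active = inhibition above a set limit, 3 SD over the mean compound inhibition, cut at about 44% in these data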
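Test system: S. cerevisiae DeaD strain BB579 yeast; Medium: restrictive CSMM-D medium; Compound: one dose, 10 µM compound with 0.25% DMSO; Incubation: 4 h cell preincubation, 48 h compound exposure, 30 °C humidified; Signal: OD at 615 nm; Benchmarks: amphotericin B at 10 µg/mL as positive control.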
Yeast lifespan up – yeast lifespan extension; 130,000 compounds, 0.68% hits; S. cerevisiae growth with nicotinamide, OD615; deaD strain in restrictive glucose medium; inhibition of the nicotinamide effect, % at 10 µM;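 active = inhibition above a set limit, placed 3 SD over the median of all compounds, cut at about 26% in these data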;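 note: 0% = nicotinamide-treated wells and 100% = cells grown without nicotinamide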
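assay system = DeaD-strain S. cerevisiae | buffer or medium = restrictive glucose medium | reagent = 1.5 mM nicotinamide | compound = 10 µM single point, 0.25% DMSO | incubation = 48 h compound exposure at 30 °C, humidified | signal = OD615 measurement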
Mdm2 ligase inh – inhibitors of human Mdm2 E3 ubiquitin ligase; Q00987; cell-based MDM2 ubiquitination luciferase reporter, 2 h; 0 = plate control, 100 = twice control, blank-subtracted; signal enhancement, % at 5 µM; 210,000 compounds, 0.11% hits; AID 1230;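 active = signal enhancement of 30% or more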;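 note: luminescence tracks abundance of the self-degrading MDM2-luciferase fusion protein; higher signal means inhibition of MDM2 E3 ligase activity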
Target sequence (Q00987 whole entry, looked up, the tested form may be a part): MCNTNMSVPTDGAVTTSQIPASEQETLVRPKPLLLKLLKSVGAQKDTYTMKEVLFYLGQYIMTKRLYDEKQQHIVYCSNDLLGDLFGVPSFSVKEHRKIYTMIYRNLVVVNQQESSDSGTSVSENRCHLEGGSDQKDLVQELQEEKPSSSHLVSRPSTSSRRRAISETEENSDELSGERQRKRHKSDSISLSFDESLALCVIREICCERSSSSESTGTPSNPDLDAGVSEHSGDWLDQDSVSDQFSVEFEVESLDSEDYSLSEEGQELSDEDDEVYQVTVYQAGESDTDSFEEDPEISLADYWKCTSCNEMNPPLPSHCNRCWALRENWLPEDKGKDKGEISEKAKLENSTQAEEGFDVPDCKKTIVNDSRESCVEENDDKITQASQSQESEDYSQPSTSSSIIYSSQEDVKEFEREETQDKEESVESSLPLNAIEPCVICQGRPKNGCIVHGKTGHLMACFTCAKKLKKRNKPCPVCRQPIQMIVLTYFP
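Assay system: mammalian cells stably expressing self-ubiquitinating, self-degrading MDM2 E3–luciferase fusion. Quantity: 2000 cells in each well. Medium: DMEM culture medium. Compound dosing: single-point 5 µM. Timing: cell settling 4 h, compound treatment 2 h, both 37 °C. Technique: luciferase luminescence. Read-out basis: percent signal gain over controls, blank-subtracted. Benchmarks: plate controls and plate blanks.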
INS promoter inh – TRM-6 insulin promoter activity inhibition. TRM-6 cells, insulin promoter-eGFP reporter, imaging; reporter expression induced with tamoxifen. inhibition, % at 2 µM. 130,000 compounds, 0.9% hits;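 active = inhibition above the mean plus 3 SD, with well images judged a real hit on visual review, cut at about 60% in these data, passing the limit was not always enough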
RAM network inh – blocks the yeast RAM network. inhibition, % at 50 µM. S. cerevisiae dse1pr::URA3 reporter, 5-FOA growth OD615, 2 d; analog-sensitive cbk1-as2 kinase mutant strain. 190,000 compounds, 1.8% hits;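 active = inhibition above a set limit, 3 SD over mean compound inhibition, cut at about 8.4% in these data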;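 note: 0% = DMSO-only wells with no growth and 100% = 10 µM 1-NA-PP1 full growth; inhibition rescues growth on 5-FOA so higher OD means more RAM inhibition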
Measles CPE – protection of cells from measles virus | Measles virus-infected cells, CPE protection, absorbance | protection (pct of control), % at 4 µM | 140,000 compounds, 1.5% hits | AID 841; in the data active = protection mostly above about 24%, no sharp cut-off; inactive = mostly below about 26%
Starred values were filed as active, the others as inactive. Only some compounds are listed: those with a hit (about 4% of all), similar ones and a draw of the others.

COc1ccccc1OCC(=O)Nc1ccc(O)cc1C(=O)O was read as Yeast growth inh -3, Yeast lifespan up -5, Mdm2 ligase inh -10, INS promoter inh 19, RAM network inh 3 and Measles CPE 3.
`Cc1cc(C)c2c(N)c(C(=O)c3ccc(Cl)cc3)sc2n1` gave Yeast growth inh -28, Yeast lifespan up -5, Mdm2 ligase inh 6, INS promoter inh 72*, RAM network inh 1 and Measles CPE 4.
For CCOC(=O)C1(CC2CCCCO2)CCN(S(=O)(=O)c2c(C)nn(C)c2C)CC1 (stereo not drawn) the results were Mdm2 ligase inh -18 and RAM network inh 1.
CCn1cc(C(=O)NCc2ccccc2OC)c(=O)c2cc(S(=O)(=O)N(C)C)ccc21 was read as Yeast growth inh -43, Yeast lifespan up -6, Mdm2 ligase inh 37*, RAM network inh 2 and Measles CPE 10.
`CN(Cc1cccc2ccccc12)C(=O)c1cc(COc2c(F)cccc2F)on1` gave Mdm2 ligase inh -18 and RAM network inh 6.
For Cc1nn2c3ccccc3n(CCN3CCCCC3)c2nc1=O the results were Yeast growth inh -9, Mdm2 ligase inh 14, INS promoter inh -30, RAM network inh 0 and Measles CPE 9.
O=C(N/N=C/c1ccc(O)cc1)c1ccc(COc2cc(Cl)ccc2Cl)o1 was read as Yeast growth inh -3, Yeast lifespan up -20, Mdm2 ligase inh -1, RAM network inh 1 and Measles CPE 5.
`COc1ccc(-n2nnnc2/C=C\Nc2ccccc2C(=O)c2ccccc2)cc1` gave Yeast growth inh -18, Yeast lifespan up -14, Mdm2 ligase inh 1, INS promoter inh -70, RAM network inh 1 and Measles CPE 31*.
CNCCOc1nc(N2CCOCC2)nc(C)c1[N+](=O)[O-] was read as Yeast growth inh -12, Yeast lifespan up 0, Mdm2 ligase inh -9, INS promoter inh -7, RAM network inh 1 and Measles CPE 56*.
For COCCn1c(C)cc(C(=O)COc2ncnc3ccc(Br)cc23)c1C the results were Mdm2 ligase inh -9, INS promoter inh 27 and RAM network inh 3.
Screening COc1ccc(NCc2nnc(SCC(=O)c3ccc(OC)cc3)o2)cc1 returned Yeast growth inh -85, Yeast lifespan up -5, Mdm2 ligase inh 6, RAM network inh 4 and Measles CPE 38*.
Cn1c(N)c(C(=O)CSc2nc(N)cc(N)n2)c(=O)n(C)c1=O was read as Mdm2 ligase inh -3, INS promoter inh -64 and RAM network inh 2.
`COc1c(F)c(F)c(C(=O)Nc2ccc3oc(-c4ccncc4)nc3c2)c(F)c1F` gave Yeast growth inh -14, Yeast lifespan up -11, Mdm2 ligase inh -17, INS promoter inh 56, RAM network inh 8.9* and Measles CPE 4.
Screening O=C(OCc1ccc(F)cc1)c1ccc2c(c1)-c1ccccc1C2=O returned Yeast growth inh -61, Yeast lifespan up -15, Mdm2 ligase inh -3, INS promoter inh -21, RAM network inh 11* and Measles CPE 12.
`Cc1nc(SCc2ccccc2F)c2cnn(-c3ccccc3)c2n1` gave Mdm2 ligase inh -9, INS promoter inh -20 and RAM network inh 11*.
COc1cc(Sc2ccc(C)cc2)c(OC)cc1N was read as Yeast growth inh -23, Yeast lifespan up -12, Mdm2 ligase inh 4, INS promoter inh 23, RAM network inh 11* and Measles CPE 4.
CCOC(=O)CN1C(=O)c2ccccc2C1=O was read as Yeast growth inh -19, Yeast lifespan up -7, Mdm2 ligase inh 1, INS promoter inh 56, RAM network inh 1 and Measles CPE 3.
For O=C1OC2(CCCCC2)OC(=O)C1=CNc1nc2ccccc2s1 the results were Yeast growth inh -42, Yeast lifespan up 69*, Mdm2 ligase inh -10, INS promoter inh -25, RAM network inh 1 and Measles CPE 5.
For COc1cc(/C=C(/C#N)c2ccccc2F)ccc1OCc1ccccc1 the results were Yeast growth inh -26, Yeast lifespan up 3, Mdm2 ligase inh -6, RAM network inh 10* and Measles CPE 35.
For CCOC(=O)N1CCN(C(=O)/C(=C/c2ccc(Br)cc2)NC(=O)c2ccc(OC)cc2)CC1 the results were Yeast growth inh -35, Yeast lifespan up 7, Mdm2 ligase inh -21, INS promoter inh 21, RAM network inh 0 and Measles CPE 6.
For CCCCOC(=O)c1ccc(NC(=O)CSc2nncn2C)cc1 the results were Yeast growth inh -12, Yeast lifespan up -4, Mdm2 ligase inh -4, RAM network inh -1 and Measles CPE 21.
For CCN1CCN(CC(O)COc2ccc3c(c2)CCC3)CC1 (stereo not drawn) the results were Yeast growth inh 13, Yeast lifespan up 1, Mdm2 ligase inh 4, INS promoter inh -21, RAM network inh 0 and Measles CPE 14.
For CCOC(=O)N1CCC(NS(=O)(=O)c2ccc(NC(C)=O)c(Cl)c2)CC1 the results were Mdm2 ligase inh -16.
For Cc1[nH]n(-c2ccccc2)c(=O)c1C=Nc1ccc(S(=O)(=O)Nc2nccs2)cc1 the results were Mdm2 ligase inh 2, INS promoter inh -20 and RAM network inh 1.
`COc1ccc(OCCCC(=O)Nc2cc([N+](=O)[O-])ccc2C)cc1` gave Yeast growth inh -60, Yeast lifespan up -17, Mdm2 ligase inh 5, RAM network inh 4 and Measles CPE 4.
Screening O=C(N/N=C/c1ccccc1)c1c(O)c2ccccc2[nH]c1=O returned Yeast growth inh -29, Yeast lifespan up 59*, Mdm2 ligase inh -10, RAM network inh 0 and Measles CPE 7.
Screening Cc1ccc(OC/C(O)=C(\C#N)c2nc3ccccc3s2)cc1 returned Yeast growth inh -29, Yeast lifespan up 28*, Mdm2 ligase inh 8, INS promoter inh 0, RAM network inh 4 and Measles CPE 12.
Screening Cc1nn(C2CCS(=O)(=O)C2)c(Cl)c1/C=C/C(=O)OCC(=O)Nc1ccccc1OC(F)F (stereo not drawn) returned Yeast growth inh -24, Yeast lifespan up 1, Mdm2 ligase inh -6, INS promoter inh 66*, RAM network inh 1 and Measles CPE 4.
O=C(NN1CCOCC1)c1ccc(Cl)s1 was read as Mdm2 ligase inh -88 and RAM network inh 2.
For COc1ccc(-c2nnc3ccc(SCC(=O)Nc4nc5ccc(C)cc5s4)nn23)cc1OC the results were Yeast growth inh -1, Yeast lifespan up 7, Mdm2 ligase inh -12, INS promoter inh 42, RAM network inh 7 and Measles CPE 28*.

Assay outcomes (PubChem)
